From PubChem
Cl transport mod – modulators of human KCC2 chloride dependent transport. Q9H2X9. KCC2 cells, thallium flux FluoZin-2 fluorescence. B-score of Tl+ flux slope (higher = more flux/activation; lower = inhibition) at 10 µM. hit rate 2.2% among 190,000;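 active means thallium flux slope and its plate-corrected score both differing from the plate sample mean at a set confidence after two filtering rounds, in either direction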;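 further: slope of fluorescence scaled to starting intensity during 10 to 20 s after thallium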
Target sequence (Q9H2X9 whole entry, looked up): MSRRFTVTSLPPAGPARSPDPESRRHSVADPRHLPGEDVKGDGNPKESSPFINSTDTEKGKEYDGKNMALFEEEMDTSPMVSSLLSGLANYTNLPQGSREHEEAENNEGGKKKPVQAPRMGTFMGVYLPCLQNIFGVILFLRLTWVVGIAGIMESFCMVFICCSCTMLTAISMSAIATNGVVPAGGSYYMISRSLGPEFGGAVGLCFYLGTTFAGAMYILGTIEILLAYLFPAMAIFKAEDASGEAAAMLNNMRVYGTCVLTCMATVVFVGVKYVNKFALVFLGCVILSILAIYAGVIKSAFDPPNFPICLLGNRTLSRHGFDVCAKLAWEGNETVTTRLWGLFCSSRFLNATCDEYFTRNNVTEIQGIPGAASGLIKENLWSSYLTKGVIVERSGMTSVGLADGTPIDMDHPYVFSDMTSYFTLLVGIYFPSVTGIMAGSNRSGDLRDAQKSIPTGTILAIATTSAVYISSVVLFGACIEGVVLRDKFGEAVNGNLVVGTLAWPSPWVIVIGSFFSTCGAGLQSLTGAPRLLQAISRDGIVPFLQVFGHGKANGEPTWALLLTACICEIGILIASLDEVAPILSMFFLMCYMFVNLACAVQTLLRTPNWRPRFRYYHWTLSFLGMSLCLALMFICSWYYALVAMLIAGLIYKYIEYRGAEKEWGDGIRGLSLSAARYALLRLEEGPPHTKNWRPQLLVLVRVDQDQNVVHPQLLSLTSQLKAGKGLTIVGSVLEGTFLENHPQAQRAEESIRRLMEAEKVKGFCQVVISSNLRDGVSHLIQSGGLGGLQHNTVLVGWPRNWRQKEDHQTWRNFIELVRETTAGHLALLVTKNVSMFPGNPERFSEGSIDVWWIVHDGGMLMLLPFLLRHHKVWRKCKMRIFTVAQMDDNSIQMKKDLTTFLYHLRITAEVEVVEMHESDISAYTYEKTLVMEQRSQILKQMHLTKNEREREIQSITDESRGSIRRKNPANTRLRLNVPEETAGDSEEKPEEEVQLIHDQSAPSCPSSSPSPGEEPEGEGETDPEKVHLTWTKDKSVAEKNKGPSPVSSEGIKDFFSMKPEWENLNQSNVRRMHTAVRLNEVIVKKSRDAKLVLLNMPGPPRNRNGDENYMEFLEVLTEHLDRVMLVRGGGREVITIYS
Pf gametocyte – inhibitors of late stage P. falciparum gametocyte viability. P. falciparum stage V gametocytes, ATP luminescence, 24 h. inhibition, % at 10.9 µM. hit rate 0.065% among 150,000;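 active means inhibition above the mean plus 3 SD of compounds within the control limits, set per campaign, cut at about 38% in these data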;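 further: 0% = DMSO wells and 100% = medium only without gametocytes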
b-catenin transl – alters nuclear translocation of beta-catenin in HeLa cells. nuclear translocation activity, % at 5 µM. AID 1665. hit rate 0.3% among 190,000. immunofluorescence imaging;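 active means nuclear translocation activity above 50% at 5 µM, with a well cell count of 50 or more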;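 further: per-cell ratio of nuclear to cytoplasmic median beta-catenin stain intensity; plate controls were DMSO negative control for no effect and GSK-3 inhibitor IX positive control for full effect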
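Assay system: human HeLa cells, native beta-catenin; doses: 5 µM primary, 0.02–20 µM confirmation; incubation: compound treatment 24 h, 37°C, 5% CO2; technique: fluorescence imaging of beta-catenin antibody stain plus DAPI; measure: % activation, nuclear-to-cytoplasmic median beta-catenin signal ratio per cell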
WT yeast gro inh – growth inhibition of WT yeast, mitochondrial fusion screen; mitochondrial fusion phenotypic screen, WT strain; inhibition, % at 10 µM; hit rate 2.1% among 190,000; AID 1362; in the data active means inhibition above about 58%; tested in S. cerevisiae
MT stabilize HCS – microtubule stabilization, imaging screen | HeLa tubulin immunostaining HCS, 24 h; share of cells brighter than vehicle mean+2SD | % tubulin-high responders, % at 10 µM | hit rate 0.83% among 200,000 | AID 2205;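 active means plate Z-score above 3 for both tubulin-high and condensed-nucleus cell shares, with cell loss under 80%, at 10 µM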;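 further: anti alpha tubulin signal scored within the nucleus-defined area of each cell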
Starred values were filed as active, the others as inactive; . = no result shown. This is a sample that favours compounds with a hit; in the whole collection about 4% have one here.

SMILES | Cl transport mod | Pf gametocyte | b-catenin transl | WT yeast gro inh | MT stabilize HCS
CCOc1ccc(NC(=S)NN(C)C(=S)Nc2ccc(OCC)cc2)cc1 | 0.03 | . | . | 65* | 6
N=c1c2c(ncn1Cc1ccco1)Oc1ccc3ccccc3c1C2c1ccccc1 (stereo not given) | 0.84 | 12 | 17 | 66* | 17
CCOC(=O)c1[nH]c2c(c1C)C(=O)CC(c1ccc(F)cc1)C2 (stereo not given) | -1.8 | . | 76* | 9 | 9
CCn1nnnc1SCC(=O)Nc1nnc(C(C)C)s1 | . | 16 | . | -2 | 4
COC(=O)CN(c1ccc(F)cc1)S(=O)(=O)c1ccc2c(c1)OCCO2 | -0.27 | . | 1 | -6 | 2
CC(=O)C1=C(c2cccc([N+](=O)[O-])c2)N(C(C)=O)n2c(C)nnc2S1 | 1.9 | -36 | 1 | 60* | 3
COCCNC(=O)CN(C(=O)CCC(=O)Nc1ccccn1)c1ccccc1F | 0.027 | 24 | -1 | -6 | 2
COc1ccc(C)cc1S(=O)(=O)N1CCC(C(=O)N2CCN(C)CC2)CC1 | 0.75 | -63 | 0 | 10 | 4
Cc1ccnc(NC(=O)c2ccccc2NC(=O)C(C)(C)C)c1 | 1.4 | -4 | -1 | 6 | 44*
COC(=O)C1=C(C(=O)OC)C(c2cc(Br)ccc2O)c2sc(=O)[nH]c2S1 (stereo not given) | -5.9* | -3 | 1 | 19 | 2
Cc1ccsc1C1Nc2ccc3ncccc3c2C2=C1C(=O)CC(C)(C)C2 (stereo not given) | -2.5 | . | -2 | -2 | 37*
COc1cccc(-c2nc(SCC(=O)Nc3nc(-c4ccccc4)c(C)s3)[nH]c(=O)c2C#N)c1 | -3 | . | 0 | 1 | 2
CC1C(c2ccccc2)N(C)C(c2ccccc2)CC1(O)c1ccc(F)cc1 (stereo not given) | -0.87 | 16 | 1 | 69* | 2
CCOC(=O)c1cccnc1NC(=O)c1ccccc1 | -0.32 | . | 2 | -16 | 2
CCC(Oc1ccccc1)C(=O)NCc1ccc(S(N)(=O)=O)cc1 (stereo not given) | 0.93 | 61* | -1 | -9 | 2
CCN(C(=O)c1ccc2c(Cl)c3c(nc2c1)CCC3)c1cccc(C)c1 | -1.4 | . | -3 | 42 | 3
CCN(CC)S(=O)(=O)c1cc(NC(=O)C(=O)c2c(-c3ccccc3)cc3ccccn23)ccc1C | -0.21 | -10 | -1 | 12 | 2
COc1cccc(-c2nc(CS(=O)(=O)CC(=O)NCCCN3CCc4ccccc4C3)c(C)o2)c1 | -3.9* | 9 | -2 | -3 | 7
CCOc1ccc(C(=O)Nc2cccc3cccnc23)cc1 | . | 2 | . | . | .
Cc1ccc(Cn2c(O)c(N=NC(=S)Nc3ccccc3F)c3cc(S(=O)(=O)N4CCOCC4)ccc32)cc1 | 6.7 | 7 | 1 | 18 | 4
CNC(=S)N(CCc1c(C)[nH]c2ccc(C)cc12)Cc1cccs1 | -0.24 | 13 | 1 | 65* | 1
C#CCOC(=O)C[N+](C)(C)CC#Cc1ccccc1 | -0.27 | -1 | 0 | 0 | 2
Cc1cc(C)cc(OCC(=O)N/N=C/c2ccccn2)c1 | -0.68 | -5 | 0 | . | .
Cc1cccc(CCNC(=O)CN(C)S(=O)(=O)c2ccc3c(c2)c(=O)n(C)c(=O)n3C)c1 | -0.25 | . | . | 11 | 3
CC(NC(=O)CSc1nc(=O)cc(N)n1CCc1ccccc1)c1ccccc1 (stereo not given) | -0.22 | 9 | 1 | 59* | 4
SMILES | Cl transport mod | Pf gametocyte | b-catenin transl | WT yeast gro inh | MT stabilize HCS
CCCN(CCC)S(=O)(=O)c1ccc(C(=O)Nc2nnc(CSC)o2)cc1 | . | . | 0 | -6 | 3
CC(=O)OCC1(C)CN(c2ccccc2)NC1=O (stereo not given) | 0.49 | -4 | -1 | -9 | 8
COc1cc(SC)ccc1C(=O)NCCOc1ccc(C)c(C)c1 | -1.3 | 27 | 0 | 64* | 1
Cc1cccc(OC(C)C(=O)NCc2ccc(S(N)(=O)=O)cc2)c1 (stereo not given) | 1.1 | 22 | 1 | 1 | 2
CCNC(=O)NC(=O)COC(=O)CCCSc1nc2ccccc2s1 | . | 10 | -1 | -6 | 5
Cc1nc([N+](=O)[O-])cn1-c1nc2ccccn2c1[N+](=O)[O-] | -0.12 | . | -2 | . | .
COc1cc(NC(=S)Nc2ccc(N(C)C(C)=O)cc2)cc(OC)c1 | -0.14 | . | -4 | -5 | 2
O=C1CN(C(=O)COC(=O)c2cccc(OCc3ccccc3)c2)c2ccccc2N1 | 1 | 14 | -2 | -3 | 6
COc1ccc(C2C(C(=O)Nc3cc(OC)c(OC)c(OC)c3)c3ccccc3C(=O)N2C)cc1 (stereo not given) | . | 6 | 73* | 1 | 21
CCCC(c1nnnn1CS(=O)(=O)c1ccc(C)cc1)N1CCN(CC)CC1 (stereo not given) | 0.53 | 3 | 0 | 9 | 3
COc1ccccc1N=C(C)C1=C(O)CC(c2ccccc2)CC1=O (stereo not given) | -2.5 | -19 | 52* | 2 | 7
O=C(NCCc1ccc(Cl)cc1)Nc1cccc(Cl)c1 | -1.4 | . | . | 61* | 1
O=C(NCCc1ccccc1)c1cc2sccc2n1Cc1ccccc1 | 0.91 | . | -4 | 7 | 3
CCOc1ccc(NC(=NCc2ccc3c(c2)OCO3)SC2CC(=O)N(c3ccc(OCC)cc3)C2=O)cc1 (stereo not given) | 0.2 | . | 0 | 2 | 25*
Cc1ccc(CSc2nnc3c(n2)OC2(Nc4ccccc4-3)C(=O)Nc3ccc(F)cc32)cc1 (stereo not given) | -2.2 | 21 | 0 | 70* | 2
FC(F)(F)c1cc(CCN2C(=S)NC[C@@H]2Cc2ccccc2)cc(C(F)(F)F)c1 | -2.5 | -4 | -1 | 64* | 4
CC(C)(c1ccccc1)c1ccc(OCCCNCCO)cc1 | 0.52 | . | -6 | 92* | 3
Cc1nn(-c2ccc(Cl)cc2)c(NC(=O)C(C)C)c(-c2ccccc2)c1=O | 0.83 | -6 | -1 | . | .
O=C1CC(c2cccc([N+](=O)[O-])c2)c2cc3c(cc2N1)CCC3 (stereo not given) | 0.5 | 28 | 0 | 25 | 26*
Cc1sc2nnn(CC(=O)N3CCN(C(=O)c4ccco4)CC3)c(=O)c2c1C | 1.1 | -5 | . | . | 3
Cc1ccc(C(=O)CC(=O)COc2ccc(Cl)cc2)cc1 | 21* | 1 | -2 | 1 | 3
C[C@]12CCC3C(CC=C4C[C@@H](O)CC[C@@]43C)C1CCC2[C@]1(C)CCC(=O)O1 (stereo not given in full) | 0.37 | -8 | 4 | 18 | 8
COc1ccc(NC(=O)c2cc(-c3ccccc3OC)on2)cc1 | -5.9 | 2 | 145* | 0 | 51*
COc1cccc(CN(C)c2nc(-c3cccs3)nc3ccccc23)c1 | 0.41 | -38 | 2 | 66* | 2
CN(C)/N=C/c1ccc(P(c2ccc(/C=N/N(C)C)o2)c2ccc(/C=N/N(C)C)o2)o1 | 0.86 | 14 | 1 | 16 | 2
SMILES | Cl transport mod | Pf gametocyte | b-catenin transl | WT yeast gro inh | MT stabilize HCS
Cc1ccc(C(=O)Nc2ccccc2N2CCCCC2)cc1[N+](=O)[O-] | 0.018 | 16 | -2 | 31 | 3
O=C1CSC(c2ccccc2[N+](=O)[O-])N1CCc1ccccc1 (stereo not given) | -0.95 | . | . | 15 | 2
Cn1c(NC(=O)c2ccccc2F)c(-c2cccs2)c(=O)c2ccccc21 | -0.37 | 6 | 0 | . | .
CC/C(=N/NC(=O)c1ccccc1O)c1c(C)[nH]n(-c2ccccc2)c1=O | . | -7 | . | . | .
N#Cc1c(C(F)(F)F)cc(-c2cccs2)nc1SCc1cccnc1 | 0.085 | . | . | 21 | 42*
CCN(CC)CCN(Cc1cc2cc3c(cc2[nH]c1=O)OCO3)C(=S)NCCOC | . | 6 | . | . | .
Cc1ccccc1-n1cnc2cc(NCc3cccs3)ccc21 | -1.3 | -5 | 15 | -1 | 27*
